Data set [1] in a line: Serum stability, mouse serum. The format is in vitro ADME. Summed up: (§1)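 Formulated radiotracer (12.5–25 μl, 2–6 MBq) was added to 0.5 ml of either human or mouse serum and incubated at 37 °C in a sealed tube. At each time point an aliquot was withdrawn and serum proteins were precipitated. The supernatant was analysed by HPLC for intact radiotracer.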
Another data set deals with BxPC-3 [αvβ6(+)] cells. The experiment in a line: Cell binding and internalization, BxPC-3 cells. The class given is cell-based. Particulars: 60 min; n = 4; mean ± SD. The gist of the method:
(§2)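 Tubes were pretreated with non-fat milk (0.5 % w/v in PBS). DX3puro cells were kept in DMEM with puromycin (2 μg/ml); BxPC-3 cells were kept in RPMI. Both media had 10 % heat-inactivated FBS and 1 % PSG, at 37 °C and 5 % CO2. Integrin expression was checked by flow cytometry beforehand. Radiotracer binding and internalization ran 60 min (n = 4) and are reported as fraction of total radioactivity.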

Data set [2] can be described thus: Biodistribution in mice bearing paired DX3puroβ6/DX3puro xenograft tumors. The class given is in vivo. The settings on record: female, athymic nude, mouse, iv, 0.175 nmol per injection, total radioactivity; for tissue uptake at 1 h: 1 h p.i. Summed up:
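Female athymic nude mice carried 3 × 10^6 DX3puro and 3 × 10^6 DX3puroβ6 cells s.c. in DMEM on opposite flanks; studies began at ~0.5 cm tumor diameter. Radiotracer at 1.5–3.3 MBq/animal was given i.v. via tail vein under isoflurane, with mass held at 0.175 nmol by adding nonradioactive peptide. Tissues were taken at 1, 2, 4 or 2, 4, 6 h p.i. (n = 3–4), rinsed and γ-counted; results are decay-corrected % ID/g.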

Data set [3] is described as follows: PET imaging, radioactivity remaining in the body. The class given is in vivo, mouse. Particulars: 4 h p.i., i.v., PET imaging studies, tumor-bearing mice, n = 4; mean ± SD. The gist of the method:
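Mice bearing xenografts (paired DX3puroβ6/DX3puro or BxPC-3) received 5–7 MBq radiotracer i.v. via tail vein, with mass held at 0.175 nmol (7 nmol/kg for a 25-g mouse). Two mice per scan lay prone under 1.5–2.0 % isoflurane (n = 4/radiotracer). Static PET scans: 15 min at 1, 2, 4 h and 30 min at 6 h p.i., plus CT. Body-retained radioactivity was decay corrected.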

Data set [4] can be described thus: Serum stability, human serum. The class given is in vitro ADME. Summed up:
as §1

A further data set relates to DX3puro [αvβ6(−)] cells. The experiment in a line: Cell binding and internalization, DX3puro cells. The class given is cell-based. Particulars: 60 min; n = 4. Summed up:
as §2

The values below come from PMC7647958 (Molecular imaging and biology, 2020).

The structures appear in SMILES notation.

For orientation: fraction remaining means what is left of the initial amount, in per cent. High values mean greater stability, low ones a greater loss. In general, tissue uptake refers to the share of the injected amount in each gram of the tissue. In data set [1], `CC(C)C[C@H](NC(=O)[C@H](CC(=O)O)NC(=O)CNC(=O)[C@H](CCCNC(=N)N)NC(=O)[C@H](CC(C)C)NC(=O)[C@H](CC(N)=O)NC(=O)[C@@H]1CCCN1C(=O)[C@@H](NC(=O)[C@H](C)NC(=O)[C@H](CC(N)=O)NC(=O)CCOCCOCCOCCOCCOCCOCCOCCOCCOCCOCCOCCOCCOCCOCCOCCOCCOCCOCCOCCOCCOCCOCCOCCOCCOCCOCCOCCOCCNC(=O)CN1CCN(CC(=O)O)CCN(CC(=O)O)CC1)C(C)C)C(=O)N[C@@H](CCC(N)=O)C(=O)N[C@H](C(=O)N[C@@H](CC(C)C)C(=O)N[C@@H](C)C(=O)N[C@@H](CCC(N)=O)C(=O)N[C@@H](CCCNC(=N)N)C(=O)N[C@H](C(=O)N[C@@H](C)C(=O)N[C@@H](CCCNC(=N)N)C(=O)N[C@H](C(=O)NCCOCCOCCOCCOCCOCCOCCOCCOCCOCCOCCOCCOCCOCCOCCOCCOCCOCCOCCOCCOCCOCCOCCOCCOCCOCCOCCOCCOCCC(N)=O)[C@@H](C)O)C(C)C)C(C)C` [[^18F]AlF 1, [^18F]AlF NOTA-αvβ6-BP] had an amount remaining at 2 h of 67%. Also, in the data set on BxPC-3 [αvβ6(+)] cells, the “binding to BxPC-3 cells (of total radioactivity)” value is 45.1 ± 0.7% and the “internalization into BxPC-3 cells (of total radioactivity)” value worked out at 31.5 ± 1.3%. The tissue uptake in data set [2] (DX3puro tumor, uptake in DX3puro tumor, all time points (1, 2, 4 h p.i.)) was at most 0.3 %ID/g. Further, in data set [2] (DX3puroβ6 tumor, uptake in DX3puroβ6 tumor, n = 3–4, mean ± SD), the tissue uptake at 1 h amounted to 2.2 ± 0.5 %ID/g. Also, in data set [2] (DX3puroβ6 tumor, uptake in DX3puroβ6 tumor, 4 h p.i., n = 3–4, mean ± SD), the tissue uptake at 4 h turned out to be 3 ± 0.7 %ID/g. Further, in data set [2] (blood, blood radioactivity, DX3puroβ6/DX3puro model), the tissue uptake at 1 h is at most 0.1 %ID/g. For the same molecule, the “injected radioactivity remaining in the body (decay corrected)” value in data set [3] is listed as 21.7 ± 3.4%. This molecule registered a fraction remaining at 2 h in data set [4] of at least 97%. In the data set on DX3puro [αvβ6(−)] cells, the “binding to DX3puro cells (of total radioactivity)” value is recorded as at most 1.2% and the “internalization into DX3puro cells (of total radioactivity)” value was at most 0.5%.
